Article PMC9586919 (ACS infectious diseases, 2021)
Entries after “also recorded” stand apart in the source; their conditions may differ. Read-outs that look alike come from different tables or passages of the source.

What was measured:
T. vaginalis [1] = settings: cited from earlier work
[2] = tested on: Human Embryonic Kidney (HEK) cells; assay: Toxicity against Human Embryonic Kidney; format: cell-based; settings: for S.I. (Selectivity Index): HEK versus T. vaginalis
[3] = tested on: T. vaginalis trophozoites of the metronidazole-sensitive strain G3; assay: Resorufin-based drug sensitivity assay; format: cell-based, Trichomonas vaginalis; settings: for EC50: Trichomonas vaginalis
[4] = mouse models of Chagas' disease; cited from earlier work
T. vaginalis [5] = assay: Fluorescence microscopy; format: cell-based, Trichomonas vaginalis; settings: 2×EC50
Method in brief: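 Samples from the growth-curve cultures, taken at 8-h intervals, were centrifuged twice at 2600 × g for 10 min at 4 °C, with a PBS pH 7.4 wash in between. Cells were air-dried 30 min on poly-L-lysine slides, fixed 15 min in 4% paraformaldehyde/PBS, washed, and mounted in antifade medium with DAPI. Nuclear volumes were measured from Z-stacks. Cultures were passaged at 24 h to 1.32×10^5 cells/mL.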

[6] = tested on: T. vaginalis strain F1623; assay: In vitro activity against T. vaginalis F1623; format: cell-based, Trichomonas vaginalis; settings: T. vaginalis strain F1623, same assay as T. foetus
T. foetus strain D1 = assay: In vitro activity against T. foetus; format: cell-based, Tritrichomonas foetus
[7] = tested on: T. foetus D1 trophozoites; assay: Murine model of vaginal trichomonad infection; format: in vivo, BALB/c mice
Method in brief: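 Freshly weaned (21–24 days) female BALB/c mice were infected intravaginally with 10^6 mid-log T. foetus D1 trophozoites in 5 µL growth medium. One day later they received five doses over three days (1 on day 1, 2 on each of days 2 and 3). Doses were either oral gavage of 25 mg/kg per dose as a suspension in 1% hypromellose, 50 µL, or intravaginal 50 µg in 5 µL; controls received solvent. Live trophozoites in 30 µL PBS vaginal washes were counted in a chamber on day 4.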

[8] = tested on: T. vaginalis trophozoites; assay: Growth curve assay; format: cell-based, Trichomonas vaginalis; settings: 2×EC50, continuous exposure 56 h, passage after 24 h
[9] = Homo sapiens, HEK293, read-out: EC50 HEK
[10] = read-out: EC50 T. vaginalis, resorufin assay, 24 h + 2 h, 2% O2/98% N2, average of at least 3 independent determinations and SD
[11] = read-out: EC50 HEK, HEK cells, average of at least 3 independent determinations and SD

2-F, 2’-deoxyadenosine
antitrichomonal activity (T. vaginalis [1]): ~100 nM

2’-F,2’-deoxyadenosine
antitrichomonal efficacy (T. vaginalis [1]): substantial antitrichomonal efficacy

Nc1ncnc2c1ncn2[C@@H]1O[C@H](CO)[C@@H](O)[C@@H]1F [2’-deoxy-2’-fluoroarabinoadenosine]
antitrichomonal efficacy (T. vaginalis [1]): substantial antitrichomonal efficacy

Nc1nc(F)nc2nc[nH]c12 [Compound 2-F-adenine, 2-F-adenine]
antitrichomonal activity (T. vaginalis [1]): ~100 nM

Nc1ncnc2c1c(-c1ccc(Cl)c(Cl)c1)cn2[C@@H]1O[C@H](CO)[C@@H](O)[C@H]1O [FH3147, 7-deaza,7-(3,4-dichlorophenyl)adenosine]
S.I. (Selectivity Index) [2]: >10,000 | EC50 [2, 9]: > 200 µM | in vitro anti-T. vaginalis activity (EC50) described in words [3]: double-digit nanomolar | EC50 [3, 10]: 0.029 ± 0.003 µM

Nc1ncnc2c1c(-c1ccccc1F)cn2[C@@H]1O[C@H](CO)[C@@H](O)[C@H]1O [FH7435]
EC50 [2, 11]: > 200 µM

Nc1ncnc2c1c(-c1cccc(Cl)c1)cn2[C@@H]1O[C@H](CO)[C@@H](O)[C@H]1O [FH8459]
EC50 [2, 11]: > 200 µM

Nc1ncnc2c1c(-c1cc(Cl)cc(Cl)c1)cn2[C@@H]1O[C@H](CO)[C@@H](O)[C@H]1O [FH8460]
EC50 [2, 11]: > 200 µM

Nc1ncnc2c1c(-c1ccccc1)cn2[C@@H]1O[C@H](CO)C[C@H]1O [FH8480]
in vitro anti-T. vaginalis activity (EC50) described in words [3]: low micromolar

Cc1ccc(-c2cn([C@@H]3O[C@H](CO)C[C@H]3O)c3ncnc(N)c23)cc1 [FH8481]
EC50 [2, 11]: > 200 µM | in vitro anti-T. vaginalis activity (EC50) described in words [3]: low micromolar

COc1ccc(-c2cn([C@@H]3O[C@H](CO)C[C@H]3O)c3ncnc(N)c23)cc1 [FH8494]
EC50 [2, 11]: > 200 µM

Nc1ncnc2c1c(-c1ccc(Cl)cc1)cn2[C@@H]1O[C@H](CO)C[C@H]1O [FH8512]
ill effects on the animals [4]: without any apparent ill effects | EC50 [2, 11]: > 200 µM

Nc1ncnc2c1c(-c1ccc(Cl)c(Cl)c1)cn2[C@@H]1O[C@H](CO)C[C@H]1O [FH8513]
EC50 [2, 11]: > 200 µM

CC(C)c1ccc(-c2cn([C@@H]3O[C@H](CO)C[C@H]3O)c3ncnc(N)c23)cc1 [FH9574]
EC50 [2, 11]: 94 ± 9 µM

Nc1ncnc2c1c(-c1ccc3ccccc3c1)cn2[C@@H]1O[C@H](CO)C[C@H]1O [FH9575]
EC50 [2, 11]: 44 ± 5 µM

Nc1ncnc2c1c(-c1ccc(C(F)(F)F)cc1)cn2[C@@H]1O[C@H](CO)C[C@H]1O [FH9576]
EC50 [2, 11]: 148 ± 22 µM | cell morphology / nuclei (DAPI) (T. vaginalis [5]; 16 h continuous incubation): cells still looked normal at 16 h

Nc1ncnc2c1c(-c1ccc(OC(F)(F)F)cc1)cn2[C@@H]1O[C@H](CO)C[C@H]1O [FH9577]
cell morphology / nuclei (DAPI) (T. vaginalis [5]; 16 h continuous incubation): looked healthy at 16 h | cell morphology / nuclei (DAPI) (T. vaginalis [5]; 24 h continuous incubation): clearly displayed multiple nuclei at 24 h

Nc1ncnc2c1c(-c1ccc(Cl)cc1Cl)cn2[C@@H]1O[C@H](CO)C[C@H]1O [FH9581]
EC50 [2, 11]: > 200 µM

Nc1ncnc2c1c(-c1ccc([N+](=O)[O-])cc1)cn2[C@@H]1O[C@H](CO)C[C@H]1O [FH9582]
EC50 [2, 11]: > 200 µM

Nc1ncnc2c1c(-c1cccc(Cl)c1)cn2[C@@H]1O[C@H](CO)C[C@H]1O [FH10641]
EC50 [2, 11]: > 200 µM

Cc1ccc(-c2cn([C@@H]3O[C@H](CO)C[C@H]3O)c3ncnc(N)c23)cc1Cl [FH10644]
EC50 [2, 11]: 94 ± 9 µM

COc1ccc(-c2cn([C@@H]3O[C@H](CO)C[C@H]3O)c3ncnc(N)c23)cc1Cl [FH10645]
EC50 [2, 11]: > 200 µM

CCc1ccc(-c2cn([C@@H]3O[C@H](CO)C[C@H]3O)c3ncnc(N)c23)cc1 [FH10647]
EC50 [2, 11]: 133 ± 2 µM

Cc1cc(-c2cn([C@@H]3O[C@H](CO)C[C@H]3O)c3ncnc(N)c23)ccc1Cl [FH10648]
EC50 [2, 11]: 146 ± 13 µM

COc1cc(-c2cn([C@@H]3O[C@H](CO)C[C@H]3O)c3ncnc(N)c23)ccc1Cl [FH10649]
EC50 [2, 11]: 178 ± 6 µM

Cc1ccc(-c2cn([C@@H]3O[C@H](CO)C[C@H]3O)c3ncnc(N)c23)cc1C [FH10653]
EC50 [2, 11]: 168 ± 19 µM

Nc1ncnc2c1c(C1CCCCC1)cn2C1OC(CO)CC1O (stereo not drawn) [FH10669]
in vitro anti-T. vaginalis activity (EC50) described in words [3]: very weak activity

Nc1ncnc2c1c(-c1ccc(F)cc1)cn2[C@@H]1O[C@H](CO)C[C@H]1O [FH10680]
EC50 [2, 11]: > 200 µM | in vitro anti-T. vaginalis activity (EC50) described in words [3]: low micromolar

Nc1ncnc2c1c(-c1ccc(F)c(Cl)c1)cn2[C@@H]1O[C@H](CO)C[C@H]1O [FH10681]
EC50 [2, 11]: > 200 µM

Nc1ncnc2c1c(-c1ccc(F)c(F)c1)cn2[C@@H]1O[C@H](CO)C[C@H]1O [FH10682]
EC50 [2, 11]: > 200 µM

Nc1ncnc2c1c(-c1ccc(Cl)c(F)c1)cn2[C@@H]1O[C@H](CO)C[C@H]1O [FH10683]
EC50 [2, 11]: 151 ± 1 µM

Nc1ncnc2c1c(-c1ccc(C(F)(F)F)cc1)cn2[C@@H]1O[C@H](CO)[C@@H](O)[C@H]1O [FH11704]
EC50 [2, 11]: > 200 µM

Cc1ccc(-c2cn([C@@H]3O[C@H](CO)[C@@H](O)[C@H]3O)c3ncnc(N)c23)cc1C [FH13820]
EC50 [2, 11]: > 200 µM

Nc1ncnc2c1c(-c1ccc(F)cc1)cn2[C@@H]1O[C@H](CO)[C@@H](O)[C@H]1O [MS1001]
EC50 [2, 11]: > 200 µM

Nc1ncnc2c1c(-c1ccccc1)cn2[C@@H]1O[C@H](CO)[C@@H](O)[C@H]1O [TH1004, 7-deaza-7-phenyladenosine]
S.I. (Selectivity Index) [2]: >465 | EC50 [2, 9]: > 200 µM | EC50 [3, 10]: 0.44 ± 0.059 µM | cell morphology / nuclei (DAPI) (T. vaginalis [5]; 24 h continuous incubation): the cell membrane appears to be disintegrating and multiple nuclei are present in some cells

Cc1ccc(-c2cn([C@@H]3O[C@H](CO)[C@@H](O)[C@H]3O)c3ncnc(N)c23)cc1 [TH1011]
EC50 [2, 11]: > 200 µM | in vitro anti-T. vaginalis activity (EC50) described in words [3]: double-digit nanomolar

Nc1ncnc2c1c(-c1ccc(Cl)cc1)cn2[C@@H]1O[C@H](CO)[C@@H](O)[C@H]1O [TH1012]
ill effects on the animals [4]: without any apparent ill effects | EC50 [6]: 0.18 µM | EC50 (T. foetus strain D1): 13.9 µM | EC50 [2, 11]: > 200 µM | adverse effects during the treatment period ([7]; oral 5×25 mg/kg or topical 1%, 25 mg/kg): No adverse effects were observed; also recorded: without any apparent ill effects | effect on infection (live trophozoites in vaginal washes on day 4) ([7]; topical intravaginal, 1% (50 μg per dose), five doses over three days): almost complete eradication of the infection; also recorded: almost completely eradicated the T. foetus infection; also recorded: strongly inhibited T. foetus infection in mice | in vitro anti-T. vaginalis activity (EC50) described in words [3]: double-digit nanomolar | cell morphology / nuclei (DAPI) (T. vaginalis [5]; 24 h continuous incubation): displayed multiple nuclei at 24 h

COc1ccc(-c2cn([C@@H]3O[C@H](CO)[C@@H](O)[C@H]3O)c3ncnc(N)c23)cc1 [TH1013]
EC50 [2, 11]: > 200 µM

Nc1ncnc2c1ncn2[C@@H]1O[C@H](CO)[C@@H](O)[C@@H]1O [adenine arabinoside]
antitrichomonal efficacy (T. vaginalis [1]): substantial antitrichomonal efficacy

Cc1ncc([N+](=O)[O-])n1CCO [metronidazole, reference compound]
EC50 ([3]; BD pouch bags incubation, n=16): 0.26 ± 0.02 µM | EC50 ([3]; confirmation experiments, n=9, unit inferred): 0.53 ± 0.1 µM | EC50 ([3]; in-pod incubation, n=16): 0.28 ± 0.02 µM | EC50 ([3]; introduction, hit criterion): ~0.3 µM | effect on T. vaginalis growth [8]: managed a modest amount of growth before arrest and population decline
